A word on the EC50: it is the concentration at which the effect is half-maximal. For orientation: CC50 means the concentration that lowers cell viability or growth by half. Broadly, the IC50 is the point on the concentration scale where inhibition reaches its midpoint. Usually Kd stands for the free concentration of one partner at which half of the binding sites on the other are occupied at equilibrium, for simple one-to-one binding. A higher Kd goes with a looser complex. The term inhibition denotes the share of the control response that was lost under treatment.

This note sets out measurements from ChEMBL document CHEMBL4265939, “Discovery of phenylalanine derivatives as potent HIV-1 capsid inhibitors from click chemistry-based compound library” (Eur J Med Chem, 2018).

Each structure is given as a SMILES string.

For data set [1], the system named is Human immunodeficiency virus 1. The experiment in a line: Antiviral activity against Human immunodeficiency virus 1 NL4-3 infected in human MT4 cells assessed as protection against virus-induced cytopathic effect after 2 days by bright-glo luciferase reporter gene assay. It is filed as functional, organism-based. In short, it runs like this: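 MT-4 cells are infected with 200 TCID50 of HIV-1 NL4-3 over a range of compound concentrations, allowing multiple rounds of infection. After two days the medium is removed and Bright-Glo luminescence is read. […] At least triplicate; mean ± SD of at least two parallel tests.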

Data set [2] deals with MT4. The experiment in a line: Cytotoxicity against human MT4 cells assessed as reduction in cell viability after 24 hrs by CytoTox-Glo cytotoxicity assay. It is filed as cell-based. Particulars: mt4, 24 h; call rule not given here. In short, it runs like this:
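Uninfected MT-4 cells were cultured for 1 day with various compound concentrations, in parallel with the antiviral assays. Percent viable cells was read by the CytoTox-Glo kit following the manufacturer's protocol. […] Each value was run in at least triplicate and averaged from at least four independent experiments.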

In data set [3] the test system is Human immunodeficiency virus 1. The data set can be described thus: Antiviral activity against ENV pseudotyped HIV1 B41 infected in human U87 cells expressing CD4/CCR5 measured after 48 hrs by luciferase reporter gene assay. Type of data set: functional, organism-based. Particulars: Human immunodeficiency virus 1, B41, U-87 MG. The essentials:
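Early-stage single-round assay. U87.CD4.CCR5 target cells, 1.2×10^4 cells/well, are seeded and left 24 h at 37°C. Single-round HIV-1 B41 Env-pseudotyped firefly luciferase virus, produced in HEK293T without compound, is mixed with compound or DMSO vehicle and added to the cells. After 48 h at 37°C the cells are lysed, freeze-thawed and read for luciferase. IC50 from 3 parallel tests.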

In data set [4] the test system is Human immunodeficiency virus 1. The data set can be described thus: Antiviral activity against ENV pseudotyped HIV1 B41 infected in human U87 cells expressing CD4/CCR5 pretreated with virus for 72 hrs followed by infection of cells measured after 48 hrs by luciferase reporter gene assay. Type of data set: functional, organism-based. As to conditions: Human immunodeficiency virus 1, B41, U-87 MG. The essentials:
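Late-stage assay. B41 Env-pseudotyped luciferase viruses are produced in 293T cells with compound (100 μM to 0.01 μM, equal DMSO) or DMSO vehicle for 72 h at 37°C. Supernatants are clarified, filtered, freeze-thawed once, diluted ten-fold and used to infect U87.CD4.CCR5 cells for 48 h at 37°C. Lysate luciferase is normalized to virus made in vehicle-treated cells.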
On the technique in general: A reporter such as luciferase makes a cellular process visible.

Data set [5] deals with U-87 MG. The experiment in a line: Cytotoxicity against human U87 cells expressing CD4/CCR5. Particulars: u-87mg atcc. Type of data set: cell-based.
Data set [6] can be described thus: Selectivity index, ratio of CC50 for human MT4 cells to EC50 for Human immunodeficiency virus 1 NL4-3 infected in human MT4 cells. It is filed as toxicity, cell-based. Particulars: read-out: Ratio CC50/EC50. In short, it runs like this:
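SI is CC50/EC50, both measured in MT-4 cells. For EC50, 200 TCID50 of NL4-3 infected MT-4 cells over multiple rounds in the presence of various compound concentrations. […] CC50 came from a 1-day CytoTox-Glo viability assay on uninfected cells.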

In data set [7] the target is T1, Structural capsid protein (Human immunodeficiency virus 1, UniProt Q76129). The experiment in a line: Binding affinity to HIV1 NL4-3 N-terminal domain capsid protein by surface plasmon resonance. The essentials: (§1)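 SPR at 25°C. HIV-1 NL4-3 CA constructs are amine-coupled at 100 µg/ml in 10 mM sodium acetate, pH 5.0, onto an EDC/sulfo-NHS-activated GLH chip, then ethanolamine-capped. Compound serial dilutions in PBS, 3% DMSO, 0.005% polysorbate 20, pH 7.4 are injected at 100 µl/min with 1 min association and up to 5 min dissociation. Reference-subtracted; KD by equilibrium analysis, at least three experiments.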
T1 sequence (Q76129 whole entry, the tested form may be a part): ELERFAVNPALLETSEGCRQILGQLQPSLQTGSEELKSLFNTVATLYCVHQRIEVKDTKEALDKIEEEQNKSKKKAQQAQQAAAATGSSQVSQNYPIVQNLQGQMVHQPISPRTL

Data set [8] deals with T1, Structural capsid protein. The data set can be described thus: Binding affinity to HIV1 NL4-3 monomeric capsid protein by surface plasmon resonance. The essentials:
as §1
(Surface plasmon resonance follows binding to a sensor surface in real time, without labels.)

Data set [9] deals with T1, Structural capsid protein. The experiment in a line: Binding affinity to HIV1 NL4-3 hexameric capsid protein by surface plasmon resonance. In short, it runs like this:
as §1

Data set [10] in a line: Therapeutic index, ratio of CC50 for human U87 cells to IC50 for ENV pseudotyped HIV1 B41 infected in human U87 cells expressing CD4/CCR5. Type of data set: toxicity, cell-based. Particulars: read-out: Ratio CC50/IC50.
In data set [11] the test system is Human immunodeficiency virus 1. The experiment in a line: Antiviral activity against Human immunodeficiency virus 1 3B infected in human MT4 cells assessed as inhibition of virus-induced cytopathic effect at 2 uM after 5 days by CellTiter-Glo assay relative to control. It is filed as functional. As to conditions: MT4, 120 h. In general terms: Protection from cytopathic effect is a common read-out in antiviral testing.

The test system of data set [12] is Human immunodeficiency virus 1. The experiment in a line: Antiviral activity against Human immunodeficiency virus 1 NL4-3 infected in human MT2 cells measured 4 to 5 days post infection by luciferase reporter gene assay. It is filed as functional, organism-based. As to conditions: Human immunodeficiency virus 1, NL4-3, MT2.
The nature of data set [13]: Cytotoxicity against human MT2 cells after 4 days by XTT assay. It is filed as cell-based.
[14] abbreviates: Human immunodeficiency virus 1, NL4-3, MT4, 48 h, read-out: EC50.

As for `Cc1[nH]c2ccccc2c1CC(=O)N[C@@H](Cc1ccccc1)C(=O)N(C)c1ccccc1`, in data set [1] (setting [14]), the EC50 came out at 5.95 µM. In addition, the cytotoxic concentration (CC50) in data set [2] (read-out: CC50) is greater than 70.5 µM; in [5] it was 73 µM. The IC50 in data set [3] is 0.1 µM; in data set [4], 8.3 µM.

As for `COc1ccc(N(C)C(=O)[C@H](Cc2ccccc2)NC(=O)c2cn(Cc3ccccc3Cl)nn2)cc1`, the half-maximal effective concentration (EC50) in data set [1] (setting [14]) is greater than 19.8 µM. Besides, in data set [2] (read-out: CC50), the CC50 is greater than 19.8 µM.

Regarding `COc1ccc(N(C)C(=O)[C@H](Cc2ccccc2)NC(=O)c2cn(Cc3ccc4ccccc4c3)nn2)cc1`, the EC50 in [1] (setting [14]) was found to be 4.33 µM. Moreover, the CC50 is greater than 57.7 µM in data set [2] (read-out: CC50) and 54.8 µM in data set [5]. Moreover, the selectivity ratio in data set [6] was greater than 13.3; in [10], 2.8. The dissociation constant Kd in data set [7] worked out at 32.7 µM; in data set [8] it was 14 µM; in [9], 11 µM. In addition, the IC50 was determined as 7 µM in data set [3] and 31 µM in [4].

As to `COc1ccc(N(C)C(=O)[C@H](Cc2ccccc2)NC(=O)c2cn(CS(=O)(=O)c3ccccc3)nn2)cc1`, the concentration giving a half-maximal response (EC50) result in [1] (mt4) was “Not Active”. In addition, the cytotoxic concentration (CC50) in data set [2] (read-out: CC50) was greater than 18.7 µM.

As to `COc1ccc(N(C)C(=O)[C@H](Cc2ccccc2)NC(=O)c2cn(Cc3cccc([N+](=O)[O-])c3)nn2)cc1`, the EC50 result in [1] (mt4) was “Not Active”. Besides, the CC50 entry in [2] is reported as “Not Active”.

Turning to `COc1ccc(N(C)C(=O)[C@H](Cc2ccccc2)NC(=O)c2cn(C[S+]([O-])c3ccccc3)nn2)cc1` (some centres not stated), the 50% effective concentration (EC50) in data set [1] (setting [14]) amounted to 6.65 µM. Further, in data set [2] (read-out: CC50), the CC50 was greater than 19.3 µM. For the same compound, in data set [6], the selectivity ratio was greater than 2.91. In addition, the dissociation constant (Kd) in [7] worked out at 28.2 µM; in data set [8] it was 12.7 µM; in data set [9] it was 93.3 µM.

With `COc1ccc(N(C)C(=O)[C@H](Cc2ccccc2)NC(=O)c2cn(Cc3ccccc3C)nn2)cc1`, in data set [1] (setting [14]), the concentration for a half-maximal effect (EC50) amounted to 8 µM. Besides, the CC50 in data set [2] (read-out: CC50) is greater than 20.7 µM. The selectivity ratio in data set [6] is greater than 2.58.

Take `COc1ccc(N(C)C(=O)[C@H](Cc2ccccc2)NC(=O)c2cn(Cc3cccc(Cl)c3)nn2)cc1`: in data set [1] (mt4), the 50% effective concentration (EC50) result was “Not Active”. The cytotoxic concentration (CC50) result in [2] is reported as “Not Active”.

In the case of `COC(=O)c1cccc(-n2cc(C(=O)N[C@@H](Cc3ccccc3)C(=O)N(C)c3ccc(OC)cc3)nn2)c1`, the concentration for a half-maximal effect (EC50) in data set [1] (setting [14]) is 6.91 µM. For the same compound, in data set [2] (read-out: CC50), the half-maximal cytotoxic concentration (CC50) is greater than 19.5 µM. The selectivity ratio in [6] is greater than 2.82.

As to `COc1ccc(N(C)C(=O)[C@H](Cc2ccccc2)NC(=O)c2cn(Cc3ccccc3[N+](=O)[O-])nn2)cc1`, the EC50 in data set [1] (setting [14]) came to 10.2 µM. In addition, the CC50 in data set [2] (read-out: CC50) was greater than 19.4 µM. Further, the selectivity ratio in [6] was greater than 1.91.

On to `COc1ccc(N(C)C(=O)[C@H](Cc2ccccc2)NC(=O)c2cn(Cc3cccc4ccccc34)nn2)cc1`, for which the 50% effective concentration (EC50) in data set [1] (setting [14]) is greater than 19.2 µM. In addition, the CC50 in data set [2] (read-out: CC50) is greater than 19.2 µM.

`COc1ccc(N(C)C(=O)[C@H](Cc2ccccc2)NC(=O)Cn2nc(C(F)(F)F)c3c2CCCC3)cc1`: the inhibition at 2 µM in data set [11] was determined as 100%.

In the case of `COc1ccc(N(C)C(=O)[C@H](Cc2ccccc2)NC(=O)c2cn(Cc3ccccc3C#N)nn2)cc1`, the EC50 in [1] (setting [14]) is greater than 21.5 µM. For the same compound, the CC50 in data set [2] (read-out: CC50) was greater than 21.5 µM.

On to `COc1ccc(N(C)C(=O)[C@H](Cc2ccccc2)NC(=O)NS(=O)(=O)N2CCCc3ccccc32)cc1`, for which, in data set [12], the EC50 turned out to be 110 nM. In data set [13], the 50% cytotoxic concentration (CC50) at 96 h was 33.3 µM.

With `COc1ccc(N(C)C(=O)[C@H](Cc2ccccc2)NC(=O)c2cn(Cc3ccc(C)cc3)nn2)cc1`, the EC50 result in [1] (mt4) is “Not Active”. In addition, the CC50 result in [2] was “Not Active”.

As for `COc1ccc(N(C)C(=O)[C@H](Cc2ccccc2)NC(=O)c2cn(Cc3ccc([N+](=O)[O-])cc3)nn2)cc1`, the EC50 in data set [1] (setting [14]) was greater than 19.4 µM. Further, in data set [2] (read-out: CC50), the 50% cytotoxic concentration (CC50) is greater than 19.4 µM.

For the compound `COc1ccc(N(C)C(=O)[C@H](Cc2ccccc2)NC(=O)c2cn(CSc3ccccc3)nn2)cc1`, the EC50 result in [1] (mt4) is on record as “Not Active”. In addition, the CC50 result in [2] is “Not Active”.

Consider `COc1ccc(N(C)C(=O)[C@H](Cc2ccccc2)NC(=O)c2cn(Cc3cccc(C)c3)nn2)cc1`, for which the EC50 entry in data set [1] (mt4) is reported as “Not Active”. In addition, the CC50 result in data set [2] is given as “Not Active”.

On to `COc1ccc(N(C)C(=O)[C@H](Cc2ccccc2)NC(=O)c2cn(C3CC(n4cc(C)c(=O)[nH]c4=O)OC3CO)nn2)cc1` (some centres not stated), for which, in [1] (setting [14]), the half-maximal effective concentration (EC50) is 10.5 µM. Moreover, the CC50 in data set [2] (read-out: CC50) was greater than 16.6 µM. In addition, the selectivity ratio in [6] was greater than 1.59.

As to `COc1ccc(N(C)C(=O)[C@H](Cc2ccccc2)NC(=O)c2cn(Cc3ccc(Cl)cc3)nn2)cc1`, the EC50 in [1] (setting [14]) is greater than 19.8 µM. Further, the 50% cytotoxic concentration (CC50) in data set [2] (read-out: CC50) is greater than 19.8 µM.

On to `COc1ccc(N(C)C(=O)[C@H](Cc2ccccc2)NC(=O)c2cn(-c3ccc4c(c3)OCO4)nn2)cc1`, for which the EC50 in data set [1] (setting [14]) was determined as 14.9 µM. For the same compound, the CC50 in data set [2] (read-out: CC50) was greater than 20 µM. Also, in [6], the selectivity ratio was greater than 1.34.

As for `COc1ccc(N(C)C(=O)[C@H](Cc2ccccc2)NC(=O)c2cn(Cc3cccc(C#N)c3)nn2)cc1`, in [1] (setting [14]), the EC50 worked out at 9.11 µM. Further, in data set [2] (read-out: CC50), the CC50 was greater than 21.5 µM. Besides, the selectivity ratio in data set [6] was greater than 2.36.

As to `COc1ccc(N(C)C(=O)[C@H](Cc2ccccc2)NC(=O)c2cn(Cc3ccc(C#N)cc3)nn2)cc1`, in data set [1] (setting [14]), the EC50 is 8.98 µM. In addition, in [2] (read-out: CC50), the cytotoxic concentration (CC50) is greater than 21.5 µM. For the same compound, the selectivity ratio in [6] is greater than 2.4.
